These results are taken from ChEMBL document CHEMBL6092133, “Enhancing the therapeutic window for Spectinamide anti-tuberculosis Agents: Synthesis, Evaluation, and activation of phosphate prodrug 3408” (Bioorg Med Chem Lett, 2024).

Each structure is given as a SMILES string.

Data set [1] is described as follows: Drug uptake in female BALB/c mouse plasma infected with Mycobacterium tuberculosis Erdman harboring pFCA-LuxAB plasmid at 400 mg/kg, SC measured after 8 hrs. It counts as ADME, organism-based. As to conditions: in vivo; call rule not given here. In outline: (§1)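 Plasma was sampled from infected BALB/c mice in the acute efficacy study 15 min and 8 h after a 400 mg/kg dose. Parent drug and prodrug levels were each quantified in the prodrug-treated and parent-treated groups.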

In data set [2] the test system is Mycobacterium tuberculosis. The data set is described as follows: Antibacterial activity against Mycobacterium tuberculosis Erdman harboring pFCA-LuxAB plasmid infected in female BALB/c mouse model assessed as log reduction in bacterial burden in lung at 400 mg/kg, SC administered once daily for 12 days starting from day 7 and measured 3 days post last treatment relative to untreated control. It counts as functional. As to conditions: time 15 day. A digest of the protocol: (§2)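 BALB/c mice given a low-dose aerosol infection with M. tuberculosis Erdman pFCA-LuxAB. Dosing ran once daily for 12 consecutive days from day 7 post-infection: 10 mg/kg orally or 400 mg/kg, as the line states. Lung bacterial burden (log10 CFU) was compared with untreated control, six mice per group.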

Data set [3] is described as follows: Drug uptake in female BALB/c mouse plasma infected with Mycobacterium tuberculosis Erdman harboring pFCA-LuxAB plasmid at 400 mg/kg, SC measured after 15 mins. In kind it is ADME, organism-based. As to conditions: in vivo, 0.25 h. A digest of the protocol: as §1
Data set [4] is described as follows: Prodrug conversion in female BALB/c mouse plasma infected with Mycobacterium tuberculosis Erdman harboring pFCA-LuxAB plasmid assessed as 2-(5-chloropyridin-2-yl)-N-((2R,4R,4aS,5aR,6S,7S,8R,9S,9aR,10aS)-4a,7,9-trihydroxy-2-methyl-6,8-bis(methylamino)decahydro-2H-benzo[b]pyrano[2,3-e][1,4]dioxin-4-yl)acetamide formation at 400 mg/kg, SC measured after 15 mins. As to conditions: in vivo, 0.25 h. It counts as ADME, organism-based. A digest of the protocol: as §1

Data set [5] in a line: Prodrug conversion in female BALB/c mouse plasma infected with Mycobacterium tuberculosis Erdman harboring pFCA-LuxAB plasmid assessed as 2-(5-chloropyridin-2-yl)-N-((2R,4R,4aS,5aR,6S,7S,8R,9S,9aR,10aS)-4a,7,9-trihydroxy-2-methyl-6,8-bis(methylamino)decahydro-2H-benzo[b]pyrano[2,3-e][1,4]dioxin-4-yl)acetamide formation at 400 mg/kg, SC measured after 8 hrs. In kind it is ADME, organism-based. As to conditions: in vivo. In outline: as §1

The subject of data set [6] is Mycobacterium tuberculosis. The data set is described as follows: Antibacterial activity against Mycobacterium tuberculosis Erdman harboring pFCA-LuxAB plasmid infected in female BALB/c mouse model assessed as log reduction in bacterial burden in lung at 10 mg/kg, po administered once daily for 12 days starting from day 7 and measured 3 days post last treatment relative to untreated control. It counts as functional. As to conditions: time 15 day. In outline:
as §2

`CN[C@@H]1[C@H](O)[C@H](NC)[C@H]2O[C@]3(O)[C@H](O[C@@H]2[C@H]1O)O[C@H](C)C[C@H]3NC(=O)Cc1ccc(O)cn1`: the Drug uptake result in data set [1] and in data set [3] was “Active” each time. Besides, the “log(activity)” value in data set [2] was 1.13.

As for `CN[C@@H]1[C@H](O)[C@H](NC)[C@H]2O[C@]3(O)[C@H](O[C@@H]2[C@H]1O)O[C@H](C)C[C@H]3NC(=O)Cc1ccc(OP(=O)(O)O)cn1`, in data set [2], the “log(activity)” value stood at 1.11. Further, the Drug metabolism result in data set [4] and in data set [5] was “metabolite_detected” in each case. Also, in data set [3], the Drug uptake entry is “Active”.

Consider `CO[C@H]1/C=C/O[C@@]2(C)Oc3c(C)c(O)c4c(O)c(c(/C=N/N5CCN(C)CC5)c(O)c4c3C2=O)NC(=O)/C(C)=C\C=C\[C@H](C)[C@H](O)[C@@H](C)[C@@H](O)[C@@H](C)[C@H](OC(C)=O)[C@@H]1C` [RIFAMPIN], for which the “log(activity)” value in data set [6] is 1.21.
